Experimental findings from ChEMBL document CHEMBL2321652, “Design and synthesis of HIV-1 protease inhibitors for a long-acting injectable drug application” (Bioorg Med Chem Lett, 2013) are described below.

A short description of data set [1]: Drug metabolism in human liver microsomes at 1 uM after 15 mins. Type of data set: ADME, Microsome. The note with it: read-out: Drug metabolism. A digest of the protocol: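 Human liver microsome incubation at 37 °C for 15 min with compound at 1 µM; turnover expressed as percent of compound metabolized.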
Data set [2] can be described thus: Cytotoxicity against human MT4 cells. Type of data set: cell-based.
Data set [3] deals with Human immunodeficiency virus 1. The data set can be described thus: Antiviral activity against wild type Human immunodeficiency virus 1 3B infected in human MT4 cells assessed as inhibition of viral replication. Type of data set: functional, organism-based. A digest of the protocol:
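EC50 values are averages of at least two independent experiments (typically three to four), each run in quadruplicate. For the serum-shifted line, the same antiviral assay includes 50% human serum, used as a functional measure of plasma protein binding.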

Data set [4] has as its system Human immunodeficiency virus 1. The experiment in a line: Antiviral activity against wild type Human immunodeficiency virus 1 3B infected in human MT4 cells assessed as inhibition of viral replication in presence of 50% human serum.
Data set [5] can be described thus: Plasma clearance in rat at 2 mg/kg, iv. Format: ADME, organism-based. More on the design: dose 2 mg/kg, route intravenous. A digest of the protocol: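 Single intravenous dose of 2 mg/kg in rats. The formulation is typically 1 mg/mL in PEG400/ethanol/saline (70/20/10). Clearance values are averages from two or three animals. High is >3 L/h/kg (>70% liver blood flow) and low is <1.3 L/h/kg (<30%).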

As usually defined, the CC50 is the concentration that lowers cell viability or growth by half. Read a low CC50 as harm at low concentration. The EC50 is the concentration needed to bring the measured effect to its halfway point. Consider `COC(=O)N[C@H](C(=O)N[C@@H](Cc1ccc(-c2ccc(OC)nc2)cc1)[C@@H](O)C[C@@H](Cc1cccc(OC(F)(F)F)c1)C(=O)N[C@H]1c2cc(Cl)ccc2OC[C@H]1O)C(C)(C)C`, for which, in data set [1], the metabolised at 0.25 h, 1 µM was found to be 0%. For the same compound, the CC50 in data set [2] is greater than 10000 nM. For the same compound, the values for the EC50 in data set [3] and in data set [4] were 4.2 nM and 24 nM, respectively.

In general, clearance refers to a measure of how efficiently the substance is removed, as volume per time. In the case of `COC(=O)N[C@H](C(=O)N[C@@H](Cc1ccc(-c2ccc(OC)nc2)cc1)[C@@H](O)C[C@@H](Cc1ccccc1F)C(=O)N[C@H]1[C@H](C)CC[C@H]1O)C(C)(C)C`, the clearance in data set [5] was 78.3 mL/min/kg. Also, the metabolised at 0.25 h, 1 µM in data set [1] is 99%. This compound also came in with a CC50 in data set [2] greater than 10000 nM. Moreover, the results for the 50% effective concentration (EC50) in data set [3] and in data set [4] were 1.1 nM and 3.3 nM, respectively.

With `COC(=O)N[C@H](C(=O)N[C@@H](Cc1ccc(-c2ccc(OC)nc2)cc1)[C@@H](O)C[C@@H](Cc1ccccc1F)C(=O)N[C@H]1c2cc(F)ccc2OC[C@H]1O)C(C)(C)C`, the clearance in data set [5] is 35 mL/min/kg. In addition, the metabolised at 0.25 h, 1 µM in data set [1] amounted to 48%. Further, in data set [2], the CC50 was greater than 10000 nM. Further, the values for the concentration for a half-maximal effect (EC50) in data set [3] and in data set [4] were 1.2 nM and 5.8 nM, respectively.

In the case of `COC(=O)N[C@H](C(=O)N[C@@H](Cc1ccc(-c2ccc(OC)nc2)cc1)[C@@H](O)C[C@@H](Cc1ccccc1F)C(=O)N[C@H]1c2cc(Cl)cc(F)c2OC[C@H]1O)C(C)(C)C`, the metabolised at 0.25 h, 1 µM in data set [1] is 23%. Also, the CC50 in data set [2] was greater than 10000 nM. Moreover, the EC50 in data set [3] worked out at 4.1 nM; in data set [4], 16 nM.

Compound `COC(=O)N[C@H](C(=O)N[C@@H](Cc1ccc(-c2ccc(OC)nc2)cc1)[C@@H](O)C[C@@H](Cc1ccccc1F)C(=O)N[C@H]1c2cc(F)cc(Cl)c2OC[C@H]1O)C(C)(C)C` gave a clearance in data set [5] of 31.7 mL/min/kg. Besides, the metabolised at 0.25 h, 1 µM in data set [1] was determined as 8%. The compound also came in with a CC50 in data set [2] greater than 10000 nM. Also, the concentration for a half-maximal effect (EC50) in data set [3] worked out at 2.6 nM; in data set [4], 8.4 nM.

For `COC(=O)N[C@H](C(=O)N[C@@H](Cc1ccc(-c2ccc(N(C)C)nc2)cc1)[C@@H](O)C[C@@H](Cc1ccccc1F)C(=O)N[C@H]1[C@H](C)CCC[C@H]1O)C(C)(C)C`, in data set [5], the clearance was 93.3 mL/min/kg. In addition, the metabolised at 0.25 h, 1 µM in data set [1] was determined as 99%. Moreover, the CC50 in data set [2] was greater than 10000 nM. The EC50 amounted to 1.1 nM in data set [3] and 4.9 nM in data set [4].

`COC(=O)N[C@H](C(=O)N[C@@H](Cc1ccc(-c2ccc(OC)nc2)cc1)[C@@H](O)C[C@@H](Cc1ccccc1Cl)C(=O)N[C@H]1[C@H](C)CCC[C@H]1O)C(C)(C)C` gave a clearance in data set [5] of 70 mL/min/kg. The metabolised at 0.25 h, 1 µM in data set [1] was determined as 99%. Moreover, the CC50 in data set [2] was greater than 10000 nM. In addition, the EC50 amounted to 1.1 nM in data set [3] and 7.1 nM in data set [4].

Regarding `COC(=O)N[C@H](C(=O)N[C@@H](Cc1ccc(-c2ccc(OC)nc2)cc1)[C@@H](O)C[C@@H](Cc1ccccc1F)C(=O)N[C@H]1c2ccccc2OC[C@H]1O)C(C)(C)C`, the clearance in data set [5] was 96.7 mL/min/kg. The metabolised at 0.25 h, 1 µM in data set [1] stood at 72%. The same compound had a CC50 in data set [2] greater than 10000 nM. Besides, the EC50 came out at 2.5 nM in data set [3] and 6.6 nM in data set [4].

Take `COC(=O)N[C@H](C(=O)N[C@@H](Cc1ccc(-c2ccc(OC)nc2)cc1)[C@@H](O)C[C@@H](Cc1ccccc1F)C(=O)N[C@H]1c2cccc(F)c2OC[C@H]1O)C(C)(C)C`: the clearance in data set [5] was 88.3 mL/min/kg. For the same compound, the metabolised at 0.25 h, 1 µM in data set [1] is 98%. The CC50 in data set [2] is greater than 10000 nM. In addition, the EC50 in data set [3] was determined as 2.8 nM; in data set [4] it was 6.9 nM.

In data set [5], `COC(=O)N[C@H](C(=O)N[C@@H](Cc1ccc(-c2ccc(OC)nc2)cc1)[C@@H](O)C[C@@H](Cc1ccccc1F)C(=O)N[C@H]1c2cc(Cl)ccc2OC[C@H]1O)C(C)(C)C` showed a clearance of 7.83 mL/min/kg. In addition, the metabolised at 0.25 h, 1 µM in data set [1] came to 23%. Moreover, the CC50 in data set [2] was greater than 10000 nM. For the same compound, the EC50 was 2.7 nM in data set [3] and 14 nM in data set [4].

As for `COC(=O)N[C@H](C(=O)N[C@@H](Cc1ccc(-c2ccc(OC)nc2)cc1)[C@@H](O)C[C@@H](Cc1ccccc1F)C(=O)N[C@H]1c2cc(C)cc(F)c2OC[C@H]1O)C(C)(C)C`, in data set [5], the clearance is 83.3 mL/min/kg. Besides, in data set [1], the metabolised at 0.25 h, 1 µM stood at 48%. The compound further gave a CC50 in data set [2] greater than 10000 nM. Also, the values for the EC50 in data set [3] and in data set [4] were 2.8 nM and 9.8 nM, respectively.

For `COC(=O)N[C@H](C(=O)N[C@@H](Cc1ccc(-c2ccc(OC)nc2)cc1)[C@@H](O)C[C@@H](Cc1ccccc1F)C(=O)N[C@H]1CCCC[C@H]1O)C(C)(C)C`, in data set [5], the clearance was 86.7 mL/min/kg. Moreover, in data set [1], the metabolised at 0.25 h, 1 µM came out at 99%. Besides, in data set [2], the CC50 is greater than 10000 nM. The EC50 was determined as 1.8 nM in data set [3] and 5.9 nM in data set [4].

`COC(=O)N[C@H](C(=O)N[C@@H](Cc1ccc(-c2ccc(OC)nc2)cc1)[C@@H](O)C[C@@H](Cc1ccccc1Cl)C(=O)N[C@H]1c2cc(Cl)ccc2OC[C@H]1O)C(C)(C)C` showed a clearance in data set [5] of 23.3 mL/min/kg. Further, the metabolised at 0.25 h, 1 µM in data set [1] worked out at 5%. The compound further had a half-maximal cytotoxic concentration (CC50) in data set [2] greater than 10000 nM. The values for the EC50 in data set [3] and in data set [4] were 3.9 nM and 13 nM, respectively.

As to `COC(=O)N[C@H](C(=O)N[C@@H](Cc1ccc(-c2ccc(OC)nc2)cc1)[C@@H](O)C[C@@H](Cc1cccc(OC(F)(F)F)c1)C(=O)N[C@H]1[C@H](C)CCC[C@H]1O)C(C)(C)C`, the clearance in data set [5] is 90 mL/min/kg. In data set [1], the metabolised at 0.25 h, 1 µM is 94%. The same compound showed a CC50 in data set [2] greater than 10000 nM. In addition, the EC50 in data set [3] stood at 0.9 nM; in data set [4], 3.2 nM.

`COC(=O)N[C@H](C(=O)N[C@@H](Cc1ccc(-c2ccc(OC)nc2)cc1)[C@@H](O)C[C@@H](Cc1ccccc1F)C(=O)N[C@H]1c2cc(C)ccc2OC[C@H]1O)C(C)(C)C` had a clearance in data set [5] of 46.7 mL/min/kg. Besides, the metabolised at 0.25 h, 1 µM in data set [1] came to 63%. Besides, the 50% cytotoxic concentration (CC50) in data set [2] is greater than 10000 nM. Moreover, the values for the EC50 in data set [3] and in data set [4] were 0.9 nM and 7.7 nM, respectively.

Compound `Cc1cccc(C)c1OCC(=O)N[C@@H](Cc1ccccc1)[C@@H](O)C[C@H](Cc1ccccc1)NC(=O)[C@H](C(C)C)N1CCCNC1=O` [LOPINAVIR] had a CC50 in data set [2] greater than 10000 nM. The half-maximal effective concentration (EC50) in data set [3] is 13 nM.

The compound `COC(=O)N[C@H](C(=O)N[C@@H](Cc1ccc(-c2ccc(OC)nc2)cc1)[C@@H](O)C[C@@H](Cc1ccccc1F)C(=O)N[C@H]1c2cccc(Cl)c2OC[C@H]1O)C(C)(C)C` gave a clearance in data set [5] of 65 mL/min/kg. For the same compound, the metabolised at 0.25 h, 1 µM in data set [1] turned out to be 47%. Further, the CC50 in data set [2] was greater than 10000 nM. The results for the EC50 in data set [3] and in data set [4] were 2.4 nM and 5.3 nM, respectively.
